The text below walks through data of ChEMBL document CHEMBL1121883, “1-(Naphthylalkyl)-1H-imidazole derivatives, a new class of anticonvulsant agents” (J Med Chem, 1981).

The subject of data set [1] is Mus musculus. Put plainly: Compound was evaluated for anticonvulsant activity by maximal electroshock assay(MES) in mice after ip administration; 8-17. Format: functional. In a few lines: (§1)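 Male Hilltop ICR-derived mice (19-30 g), groups of 8-10, dosed ip with compound or aqueous vehicle. After 15 min pretreatment, a transcorneal 60-Hz, 50 mA shock was given for 0.2 s. Just before the shock, each mouse was tested on a horizontal wire (10 s). Quantal data were analysed by Litchfield-Wilcoxon to give ED50 with 95% confidence limits.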
On the technique in general: Protection in the maximal electroshock model is a classic sign of anticonvulsant action.

The test system of data set [2] is Mus musculus. Kind of data set: Dose of compound causing a neurological deficit in 50% of mice after ip administration; 45-89. Format: functional. The method in brief:
(§2)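 Traction test in male Hilltop ICR-derived mice (19-30 g, groups of 8-10) just before electroshock, 15 min after ip or 30 min after oral dosing. Mice placed on a 16-gauge, 65-cm copper wire 40 cm above the table; deficit scored as failure to stay on for 10 s. ND50 with 95% limits by Litchfield-Wilcoxon.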

The subject of data set [3] is Mus musculus. Kind of data set: Protective index is defined as ND50 (i.p.) divided by MES ED50(i.p.). Format: functional. The method in brief: (§3)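 Ratio of ND50 from the wire traction test to MES ED50, both measured by the same route (ip or oral) in the same animals. Quantal dose-response data for each were evaluated by Litchfield-Wilcoxon.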
Data set [4] concerns Mus musculus. Kind of data set: Compound was evaluated for anticonvulsant activity by maximal electroshock assay(MES) in mice after ip administration; 8-13. Format: functional. In a few lines:
as §1

In data set [5] the test system is Mus musculus. Put plainly: Dose of compound causing a neurological deficit in 50% of mice after ip administration; 16 to > 100. Format: functional. The method in brief:
as §2

The subject of data set [6] is Mus musculus. Put plainly: Compound was evaluated for anticonvulsant activity by maximal electroshock assay(MES) in mice after ip administration; 8-16. Format: functional. The method in brief:
as §1

For data set [7], the system named is Mus musculus. Put plainly: Dose of compound causing a neurological deficit in 50% of mice after ip administration; 19-38. Format: functional. The method in brief:
as §2

For data set [8], the system named is Mus musculus. Put plainly: Compound was evaluated for anticonvulsant activity by maximal electroshock assay(MES) in mice after po administration; 41-77. Format: functional. The method in brief:
(§4)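 Male Hilltop ICR-derived mice (19-30 g), groups of 8-10, given compound or aqueous vehicle orally. The transcorneal 60-Hz shock (50 mA, 0.2 s) followed a 30 min pretreatment and a wire-hang neurological check (10 s). ED50 and 95% confidence limits were obtained from quantal data by the Litchfield-Wilcoxon method.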

The subject of data set [9] is Mus musculus. Put plainly: Dose of compound causing a neurological deficit in 50% of mice after ip administration; 16-49. Format: functional. The method in brief:
as §2

Data set [10] relates to Mus musculus. Put plainly: Dose causing a neurological deficit in 50% of mice following p.o. administration. Format: functional. In a few lines: as §2
Data set [11] deals with Mus musculus. Kind of data set: Protective index defined as ND50 (p.o.) divided by MES ED50(op). Format: functional. The method in brief:
as §3

Data set [12] deals with Mus musculus. Kind of data set: Compound was evaluated for anticonvulsant activity by maximal electroshock assay(MES) in mice after po administration; 55-103. Format: functional. In a few lines: as §4
Data set [13] deals with Mus musculus. Kind of data set: Dose causing a neurological deficit in 50% of mice after ip administration. Format: functional. The method in brief: as §2
Data set [14] relates to Mus musculus. Kind of data set: Compound was evaluated for anticonvulsant activity by maximal electroshock assay(MES) in mice after ip administration; 20-28. Format: functional. The method in brief:
as §1

The nature of data set [15]: Lethal dose was measured in mice after ip administration. The following applies: mouse, in vivo. Format: toxicity, organism-based. In a few lines:
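Male Simonsen ICR-derived mice (16-24 g), groups of three, given compound ip in increasing doses within a behavioral screen. Deaths counted on day 5, and LD50 estimated from 5-day survival. Quantal data analysed by the Litchfield-Wilcoxon method.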

The subject of data set [16] is Mus musculus. Put plainly: Compound was evaluated for anticonvulsant activity by maximal electroshock assay(MES) in mice after po administration; 69-90. Format: functional. The method in brief:
as §4

Data set [17] relates to Mus musculus. Put plainly: Compound was evaluated for anticonvulsant activity by maximal electroshock assay(MES) in mice after ip administration; 13-43. Format: functional. The method in brief: as §1
In data set [18] the test system is Mus musculus. Put plainly: Dose of compound causing a neurological deficit in 50% of mice after ip administration; 79-125. Format: functional. In a few lines: as §2
Data set [19] relates to Rattus norvegicus. Put plainly: Compound was evaluated for anticonvulsant activity by maximal electroshock assay(MES) in rat after po administration; 34-83. Format: functional. In a few lines: (§5)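 Male Simonsen Sprague-Dawley-derived rats, 80-110 g, groups of 8-10, dosed with compound or aqueous vehicle; pretreatment 15 min after ip or 30 min after oral dosing. Transcorneal electroshock, 150 mA, 60 Hz, 0.2 s, given after the wire test. ED50 with 95% confidence limits from quantal data by Litchfield-Wilcoxon.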

Data set [20] concerns Rattus norvegicus. Kind of data set: Dose of compound causing a neurological deficit in 50% of rat after ip administration. Format: functional. In a few lines:
(§6)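 Rats (Simonsen Sprague-Dawley-derived, 80-110 g, groups of 8-10) placed on a suspended 16-gauge, 65-cm copper wire just before electroshock. Deficit scored as inability to remain for 8 s. Pretreatment was 15 min ip or 30 min oral. Quantal data analysed by Litchfield-Wilcoxon to give ND50 with 95% limits.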

Data set [21] has as its system Rattus norvegicus. Put plainly: Dose of compound causing a neurological deficit in 50% of rat after po administration. Format: functional. In a few lines: as §6
The subject of data set [22] is Mus musculus. Put plainly: Compound was evaluated for anticonvulsant activity by maximal electroshock assay(MES) in mice after ip administration; 14-23. Format: functional. The method in brief:
as §1

In data set [23] the test system is Rattus norvegicus. Put plainly: Compound was evaluated for anticonvulsant activity by maximal electroshock assay(MES) in rat after ip administration; 8-23. Format: functional. In a few lines:
as §5

Data set [24] concerns Mus musculus. Kind of data set: Compound was evaluated for anticonvulsant activity by maximal electroshock assay(MES) in mice after ip administration; 13-19. Format: functional. The method in brief: as §1
Data set [25] deals with Mus musculus. Put plainly: Dose of compound causing a neurological deficit in 50% of mice after ip administration; 25-30. Format: functional. The method in brief:
as §2

Data set [26] relates to Mus musculus. Kind of data set: Compound was evaluated for anticonvulsant activity by maximal electroshock assay(MES) in mice after po administration; 29-53. Format: functional. The method in brief:
as §4

Data set [27] deals with Mus musculus. Kind of data set: Compound was evaluated for anticonvulsant activity by maximal electroshock assay(MES) in mice after ip administration; 12-15. Format: functional. The method in brief:
as §1

For data set [28], the system named is Mus musculus. Put plainly: Dose of compound causing a neurological deficit in 50% of mice after ip administration; 61-69. Format: functional. The method in brief:
as §2

Data set [29] concerns Rattus norvegicus. Kind of data set: Compound was evaluated for anticonvulsant activity by maximal electroshock assay(MES) in rat after ip administration; 1.2-6.2. Format: functional.
Data set [30] relates to Rattus norvegicus. Kind of data set: Dose of compound causing a neurological deficit in 50% of rat after ip administration; 35-83. Format: functional. In a few lines: as §6

A value given as a limit tells only on which side of the number the result lay.

Regarding `Cl.OC(CCn1ccnc1)c1ccc2ccccc2c1` (centres undefined), the 50% effect level in [1] (ED50) was put at a dose of 13 mg/kg. In [2], this compound showed an ND50 of 64 mg/kg. This compound also came in with a PI in [3] of 4.9.
With `COC(CCn1ccnc1)c1ccc2ccccc2c1.O=S(=O)(O)O` (centres undefined), it took a dose of 11 mg/kg to reach the 50% effect level in data set [4] (ED50). The same compound displayed an ND50 in [5] greater than 39 mg/kg. Moreover, the PI in data set [3] is 3.5.
As to `CCOC(Cn1ccnc1)c1ccc2ccccc2c1` (centres undefined), the 50% effective dose (ED50) – broadly, the dose at which the effect has come halfway, by size or by number of responders – in data set [6] stood at 11 mg/kg. This compound also registered an ND50 in data set [7] of 27 mg/kg. In addition, the PI in [3] turned out to be 2.5.
Consider `Cl.c1ccc2cc(C3(Cn4ccnc4)OCCCO3)ccc2c1`, for which it took a dose of 57 mg/kg to reach the 50% effect level in data set [8] (ED50). Also, the ND50 in data set [9] is 30 mg/kg; in data set [10], greater than 100 mg/kg. The results for the PI in data set [11] and in data set [3] were greater than 1.7 and 1.8, respectively.
On to `Cc1ccc2cc(C(=O)Cn3ccnc3)ccc2c1.Cl`, for which the ED50 came out at 76 mg/kg in [12] and 24 mg/kg in [14]. Also, the ND50 is greater than 100 mg/kg in [13] and greater than 150 mg/kg in data set [10]. Besides, the 50% lethal dose (LD50) (usually the dose at which mortality reaches 50%) in data set [15] was greater than 100 mg/kg. Further, the PI in data set [11] is recorded as greater than 2; in [3], greater than 4.3.
Consider `Cc1cc2ccc(C(=O)Cn3ccnc3)cc2cc1C.Cl`, for which the ED50 amounted to 78 mg/kg in [16] and 25 mg/kg in [17]. Also, the ND50 in [13] and in data set [10] was greater than 100 mg/kg each time. The results for the PI in [11] and in data set [3] were greater than 1.3 and greater than 4, respectively.
Consider `Cl.O=C(OC(Cn1ccnc1)c1ccc2ccccc2c1)c1ccccc1` (centres undefined), for which the results for the ND50 in data set [18], in data set [20] and in [21] were 99 mg/kg, greater than 100 mg/kg and greater than 100 mg/kg, respectively. In addition, the ED50 was 53 mg/kg in data set [19], 19 mg/kg in data set [22] and 14 mg/kg in data set [23]. The compound further displayed a PI in [3] of 5.2.
In data set [24], `CCCCOC(Cn1ccnc1)c1cccc2ccccc12` (centres undefined) had an ED50 of 16 mg/kg. The ND50 in data set [25] is 27 mg/kg. Moreover, in data set [3], the PI turned out to be 1.7.
For the compound `Br.CCc1ccc2cccc(C(=O)Cn3ccnc3)c2c1`, the median effective dose (ED50) is 40 mg/kg in data set [26], 13 mg/kg in data set [27] and 3.1 mg/kg in data set [29]. Besides, the values for the ND50 in data set [28], in [10] and in data set [30] were 65 mg/kg, greater than 100 mg/kg and 53 mg/kg, respectively. For the same compound, the PI in data set [11] was greater than 2.5.
